Measured values as given in ChEMBL document CHEMBL5236607, “Membrane-Active Cyclic Amphiphilic Peptides: Broad-Spectrum Antibacterial Activity Alone and in Combination with Antibiotics” (J Med Chem, 2022).
Active and inactive are the calls of the source. The calls are words filed in the database; no cut-off is given here. Bridge positions count the residues as written; N and C are the ends. Square brackets hold non-standard residues; d marks the D form. Peptide text beside a SMILES is read from it. * marks the point of attachment. X1 = CC[C@H](C)CCCCC(=O)*; Dab = NCC[C@H](N)C(=O)O

Key:
[1] = Therapeutic index, ratio of HC50 for human RBC to MIC for methicillin resistant Staphylococcus aureus ATCC BAA-1556
In short: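 Human RBCs washed in PBS pH 7.4 and mixed 1:1 with two-fold peptide dilutions (4% v/v suspension), 2 h at 37 °C. Hemoglobin in supernatant read at 567 nm against PBS (0%) and 1% Triton X-100 (100%). HC50 is the concentration giving 50% hemolysis. Index is HC50 divided by MIC against MRSA.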

Pseudomonas aeruginosa = experiment: Antibacterial activity against Pseudomonas aeruginosa ATCC […] after 24 hrs by microbroth dilution method; type: functional
Escherichia coli [2] = experiment: Antibacterial activity against Escherichia coli ATCC 25922 after 24 hrs by microbroth dilution method; type: functional
Staphylococcus aureus [3] = experiment: Antibacterial activity against methicillin resistant Staphylococcus aureus ATCC BAA-1556 after 24 hrs by microbroth dilution method; type: functional
Klebsiella pneumoniae = experiment: Antibacterial activity against imipenem resistant Klebsiella pneumoniae ATCC BAA-1705 after 24 hrs by microbroth dilution method; type: functional
Escherichia coli [4] = experiment: Induction of resistance development in Escherichia coli ATCC BAA-2452 assessed as increase in MIC by microtiter plate reader assay; type: functional, organism-based
In short: (§1)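 Serial passage resistance assay with 2-fold microdilution MICs in 96-well plates. Each passage takes the well with the highest concentration still permitting growth, adjusts it to 0.5 McFarland, and dilutes it to a final 5 × 10^5 CFU/mL for the next passage. Eighteen passages; MIC recorded at each. Triplicate.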

Staphylococcus aureus [5] = experiment: Induction of resistance development in Staphylococcus aureus ATCC 29213 assessed as increase in MIC by microtiter plate reader assay; type: functional, organism-based; in short: as §1
Escherichia coli [6] = experiment: Induction of resistance development in Escherichia coli ATCC 25922 assessed as increase in MIC by microtiter plate reader assay; type: functional, organism-based
Staphylococcus aureus [7] = experiment: Induction of resistance development in methicillin resistant Staphylococcus aureus ATCC BAA-1556 assessed as increase in MIC by microtiter plate reader assay; type: functional, organism-based; in short: as §1

In the case of `N=C(N)NCCC[C@@H]1NC(=O)[C@H](CCCNC(=N)N)NC(=O)[C@H](Cc2c[nH]c3ccccc23)NC(=O)[C@H](Cc2c[nH]c3ccccc23)NC(=O)[C@H](Cc2c[nH]c3ccccc23)NC(=O)[C@H](Cc2c[nH]c3ccccc23)NC1=O` (cyclo(RRWWWW)), the TI [1] is reported as 1.33.
In the case of `N=C(N)NCCC[C@@H]1NC(=O)[C@H](CCCNC(=N)N)NC(=O)[C@H](Cc2c[nH]c3ccccc23)NC(=O)[C@H](Cc2c[nH]c3ccccc23)NC(=O)[C@H](Cc2c[nH]c3ccccc23)NC1=O` (cyclo(RRWWW)), the TI [1] is reported as 3.75.
`N=C(N)NCCC[C@@H]1NC(=O)[C@H](CCCNC(=N)N)NC(=O)[C@H](CCCNC(=N)N)NC(=O)[C@H](CCCNC(=N)N)NC(=O)[C@H](Cc2c[nH]c3ccccc23)NC(=O)[C@H](Cc2c[nH]c3ccccc23)NC(=O)[C@H](Cc2c[nH]c3ccccc23)NC(=O)[C@H](Cc2c[nH]c3ccccc23)NC(=O)[C@H](Cc2c[nH]c3ccccc23)NC(=O)[C@H](Cc2c[nH]c3ccccc23)NC(=O)[C@H](CCCNC(=N)N)NC(=O)[C@H](CCCNC(=N)N)NC(=O)[C@H](CCCNC(=N)N)NC1=O` (cyclo(RRRRRRRWWWWWW)) gave a TI [1] of 5.31.
Compound `N=C(N)NCCC[C@@H]1NC(=O)[C@H](CCCNC(=N)N)NC(=O)[C@H](CCCNC(=N)N)NC(=O)[C@H](Cc2c[nH]c3ccccc23)NC(=O)[C@H](Cc2c[nH]c3ccccc23)NC(=O)[C@H](Cc2c[nH]c3ccccc23)NC(=O)[C@H](Cc2c[nH]c3ccccc23)NC(=O)[C@H](Cc2c[nH]c3ccccc23)NC(=O)[C@H](CCCNC(=N)N)NC(=O)[C@H](CCCNC(=N)N)NC1=O` has a TI [1] of 57.5.
In the case of `N=C(N)NCCC[C@@H]1NC(=O)[C@H](CCCNC(=N)N)NC(=O)[C@H](Cc2c[nH]c3ccccc23)NC(=O)[C@H](Cc2c[nH]c3ccccc23)NC(=O)[C@H](Cc2c[nH]c3ccccc23)NC(=O)[C@H](Cc2c[nH]c3ccccc23)NC(=O)[C@H](Cc2c[nH]c3ccccc23)NC(=O)[C@H](CCCNC(=N)N)NC1=O` (cyclo(RRRWWWWW)), the TI [1] is reported as 0.63.
For `N=C(N)NCCC[C@@H]1NC(=O)[C@H](CCCNC(=N)N)NC(=O)[C@H](CCCNC(=N)N)NC(=O)[C@H](Cc2c[nH]c3ccccc23)NC(=O)[C@H](Cc2c[nH]c3ccccc23)NC(=O)[C@H](Cc2c[nH]c3ccccc23)NC(=O)[C@H](Cc2c[nH]c3ccccc23)NC(=O)[C@H](CCCNC(=N)N)NC1=O` (cyclo(RRRRWWWW)), the TI [1] was 43.8.
In the case of `N=C(N)NCCC[C@@H]1NC(=O)[C@H](CCCNC(=N)N)NC(=O)[C@H](CCCNC(=N)N)NC(=O)[C@H](CCCNC(=N)N)NC(=O)[C@H](Cc2c[nH]c3ccccc23)NC(=O)[C@H](Cc2c[nH]c3ccccc23)NC(=O)[C@H](Cc2c[nH]c3ccccc23)NC(=O)[C@H](Cc2c[nH]c3ccccc23)NC(=O)[C@H](Cc2c[nH]c3ccccc23)NC(=O)[C@H](CCCNC(=N)N)NC(=O)[C@H](CCCNC(=N)N)NC(=O)[C@H](CCCNC(=N)N)NC1=O` (cyclo(RRRRRRRWWWWW)), the TI [1] is reported as 21.9.
Compound `N=C(N)NCCC[C@@H]1NC(=O)[C@H](CCCNC(=N)N)NC(=O)[C@H](CCCNC(=N)N)NC(=O)[C@H](CCCNC(=N)N)NC(=O)[C@H](Cc2c[nH]c3ccccc23)NC(=O)[C@H](Cc2c[nH]c3ccccc23)NC(=O)[C@H](Cc2c[nH]c3ccccc23)NC(=O)[C@H](Cc2c[nH]c3ccccc23)NC(=O)[C@H](CCCNC(=N)N)NC(=O)[C@H](CCCNC(=N)N)NC(=O)[C@H](CCCNC(=N)N)NC1=O` (cyclo(RRRRRRRWWWW)) has a TI [1] of 11.9.
For `N=C(N)NCCC[C@@H]1NC(=O)[C@H](CCCNC(=N)N)NC(=O)[C@H](CCCNC(=N)N)NC(=O)[C@H](Cc2c[nH]c3ccccc23)NC(=O)[C@H](Cc2c[nH]c3ccccc23)NC(=O)[C@H](Cc2c[nH]c3ccccc23)NC(=O)[C@H](Cc2c[nH]c3ccccc23)NC(=O)[C@H](Cc2c[nH]c3ccccc23)NC(=O)[C@H](Cc2c[nH]c3ccccc23)NC(=O)[C@H](Cc2c[nH]c3ccccc23)NC(=O)[C@H](CCCNC(=N)N)NC1=O` (cyclo(RRRRWWWWWWW)), the MIC (Pseudomonas aeruginosa) was greater than 256 µg/mL and the TI [1] was 0.23.
Work on `N=C(N)NCCC[C@@H]1NC(=O)[C@H](CCCNC(=N)N)NC(=O)[C@H](CCCNC(=N)N)NC(=O)[C@H](Cc2c[nH]c3ccccc23)NC(=O)[C@H](Cc2c[nH]c3ccccc23)NC(=O)[C@H](Cc2c[nH]c3ccccc23)NC(=O)[C@H](Cc2c[nH]c3ccccc23)NC(=O)[C@H](Cc2c[nH]c3ccccc23)NC(=O)[C@H](Cc2c[nH]c3ccccc23)NC(=O)[C@H](CCCNC(=N)N)NC(=O)[C@H](CCCNC(=N)N)NC1=O` (cyclo(RRRRRWWWWWW)) yielded an MIC (Escherichia coli [2]) greater than 256 µg/mL, an MIC (Pseudomonas aeruginosa) greater than 256 µg/mL and an MIC (Staphylococcus aureus [3]) greater than 256 µg/mL. The TI [1] was greater than 0.54 and the MIC (Klebsiella pneumoniae) was greater than 256 µg/mL.
For `N=C(N)NCCC[C@@H]1NC(=O)[C@H](CCCNC(=N)N)NC(=O)[C@H](CCCNC(=N)N)NC(=O)[C@H](CCCNC(=N)N)NC(=O)[C@H](Cc2c[nH]c3ccccc23)NC(=O)[C@H](Cc2c[nH]c3ccccc23)NC(=O)[C@H](Cc2c[nH]c3ccccc23)NC(=O)[C@H](Cc2c[nH]c3ccccc23)NC(=O)[C@H](Cc2c[nH]c3ccccc23)NC(=O)[C@H](Cc2c[nH]c3ccccc23)NC(=O)[C@H](CCCNC(=N)N)NC(=O)[C@H](CCCNC(=N)N)NC1=O` (cyclo(RRRRRRWWWWWW)), the TI [1] was 10.6.
Work on `N=C(N)NCCC[C@@H]1NC(=O)[C@H](CCCNC(=N)N)NC(=O)[C@H](CCCNC(=N)N)NC(=O)[C@H](Cc2c[nH]c3ccccc23)NC(=O)[C@H](Cc2c[nH]c3ccccc23)NC(=O)[C@H](Cc2c[nH]c3ccccc23)NC(=O)[C@H](Cc2c[nH]c3ccccc23)NC(=O)[C@H](Cc2c[nH]c3ccccc23)NC(=O)[C@H](Cc2c[nH]c3ccccc23)NC(=O)[C@H](CCCNC(=N)N)NC1=O` yielded a TI [1] of 0.59.
Compound `N=C(N)NCCC[C@@H]1NC(=O)[C@H](CCCNC(=N)N)NC(=O)[C@H](CCCNC(=N)N)NC(=O)[C@H](CCCNC(=N)N)NC(=O)[C@H](Cc2c[nH]c3ccccc23)NC(=O)[C@H](Cc2c[nH]c3ccccc23)NC(=O)[C@H](Cc2c[nH]c3ccccc23)NC(=O)[C@H](Cc2c[nH]c3ccccc23)NC(=O)[C@H](Cc2c[nH]c3ccccc23)NC(=O)[C@H](Cc2c[nH]c3ccccc23)NC(=O)[C@H](Cc2c[nH]c3ccccc23)NC(=O)[C@H](CCCNC(=N)N)NC(=O)[C@H](CCCNC(=N)N)NC(=O)[C@H](CCCNC(=N)N)NC1=O` (cyclo(RRRRRRRWWWWWWW)) has a TI [1] of 8.75.
With `N=C(N)NCCC[C@@H]1NC(=O)[C@H](CCCNC(=N)N)NC(=O)[C@H](Cc2c[nH]c3ccccc23)NC(=O)[C@H](Cc2c[nH]c3ccccc23)NC(=O)[C@H](Cc2c[nH]c3ccccc23)NC(=O)[C@H](Cc2c[nH]c3ccccc23)NC(=O)[C@H](Cc2c[nH]c3ccccc23)NC(=O)[C@H](Cc2c[nH]c3ccccc23)NC(=O)[C@H](CCCNC(=N)N)NC1=O` the TI [1] was 1.02.
In the case of `N=C(N)NCCC[C@@H]1NC(=O)[C@H](CCCNC(=N)N)NC(=O)[C@H](CCCNC(=N)N)NC(=O)[C@H](Cc2c[nH]c3ccccc23)NC(=O)[C@H](Cc2c[nH]c3ccccc23)NC(=O)[C@H](Cc2c[nH]c3ccccc23)NC(=O)[C@H](Cc2c[nH]c3ccccc23)NC(=O)[C@H](Cc2c[nH]c3ccccc23)NC(=O)[C@H](Cc2c[nH]c3ccccc23)NC(=O)[C@H](Cc2c[nH]c3ccccc23)NC(=O)[C@H](CCCNC(=N)N)NC(=O)[C@H](CCCNC(=N)N)NC1=O` (cyclo(RRRRRWWWWWWW)), the MIC (Escherichia coli [2]) is reported as greater than 256 µg/mL, the MIC (Pseudomonas aeruginosa) is reported as greater than 256 µg/mL and the MIC (Staphylococcus aureus [3]) is reported as greater than 256 µg/mL. It also gave a TI [1] greater than 0.45 and an MIC (Klebsiella pneumoniae) greater than 256 µg/mL.
In the case of `CC[C@H](C)CCCCC(=O)N[C@@H](CCN)C(=O)N[C@H](C(=O)N[C@@H](CCN)C(=O)N[C@H]1CCNC(=O)[C@H]([C@@H](C)O)NC(=O)[C@H](CCN)NC(=O)[C@H](CCN)NC(=O)[C@H](CC(C)C)NC(=O)[C@@H](Cc2ccccc2)NC(=O)[C@H](CCN)NC1=O)[C@@H](C)O` (X1-[Dab]T[Dab][Dab][Dab][dF]L[Dab][Dab]T; lactam 4-C), the Activity (Escherichia coli [4]) is reported as “Active”, the Activity (Staphylococcus aureus [5]) is reported as “Active” and the Activity (Escherichia coli [6]) is reported as “Active”. The Activity (Staphylococcus aureus [7]) was “Active”.
`N=C(N)NCCC[C@@H]1NC(=O)[C@H](CCCNC(=N)N)NC(=O)[C@H](Cc2c[nH]c3ccccc23)NC(=O)[C@H](Cc2c[nH]c3ccccc23)NC(=O)[C@H](Cc2c[nH]c3ccccc23)NC(=O)[C@H](Cc2c[nH]c3ccccc23)NC(=O)[C@H](CCCNC(=N)N)NC1=O` (cyclo(RRRWWWW)) showed a TI [1] of 13.1.
`N=C(N)NCCC[C@@H]1NC(=O)[C@H](CCCNC(=N)N)NC(=O)[C@H](Cc2c[nH]c3ccccc23)NC(=O)[C@H](Cc2c[nH]c3ccccc23)NC(=O)[C@H](Cc2c[nH]c3ccccc23)NC(=O)[C@H](CCCNC(=N)N)NC1=O` (cyclo(WWWRRR)) showed a TI [1] of 9.69.
In the case of `O=C(O)c1cn(C2CC2)c2cc(N3CCNCC3)c(F)cc2c1=O`, the Activity (Escherichia coli [4]) is reported as “Active”, the Activity (Staphylococcus aureus [5]) is reported as “Active” and the Activity (Staphylococcus aureus [7]) is reported as “Active”.
